Among the data in ChEMBL document CHEMBL1687687, “Identification of a New Series of STAT3 Inhibitors by Virtual Screening” (ACS Med Chem Lett, 2010) are inhibition and Activity values, retold here.

Assay [1] deals with T1, Signal transducer and activator of transcription 3 (Homo sapiens, UniProt P40763). Briefly: Inhibition of STAT3 in IL-6 stimulated human MDA-MB-468 cells assessed as reduction in amplification of c-myc promoter by CHIP assay. Format: cell-based. The gist of the method:
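Chromatin immunoprecipitation in compound-treated MDA-MB-468 breast cancer cells. STAT3 occupancy of the c-myc promoter was judged by amplification of the c-myc promoter from the immunoprecipitate.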

The target of assay [2] is T1, Signal transducer and activator of transcription 3. Briefly: Inhibition of STAT3 in human MDA-MB-468 cells assessed as reduction in c-myc expression at 20 uM by Western blotting. Format: cell-based. The gist of the method:
(§1)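 MDA-MB-468 breast cancer cells were treated with compound at a series of concentrations. Cell lysates were analysed by Western blotting for c-myc, cyclin D1 and survivin, with STAT3 Tyr705 phosphorylation probed alongside.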
On the technique in general: In western blotting, separated proteins are transferred to a membrane and probed.

The target is the same in assay [3]. Briefly: Inhibition of STAT3 in human MDA-MB-468 cells assessed as reduction in cyclin D1 expression at 20 uM by Western blotting. Format: cell-based. An outline of the steps:
as §1

Assay [4] has the same target. Briefly: Inhibition of STAT3 in human MDA-MB-468 cells assessed as reduction in cyclin D1 expression at 50 uM by Western blotting. In kind it is cell-based. The gist of the method:
as §1

Assay [5] has the same target. As to the kind of experiment: Inhibition of STAT3 in human MDA-MB-468 cells assessed as reduction in survivin expression at 10 uM by Western blotting. Format: cell-based. An outline of the steps:
as §1

Assay [6] shares this target. Briefly: Inhibition of STAT3 DNA binding activity in IL-6 stimulated human MDA-MB-468 cells at 50 uM by transcription factor ELISA. In kind it is cell-based. A general note: In an ELISA, binding on a coated surface is turned into a signal by an enzyme label.
For assay [7], the target named is T2, Signal transducer and activator of transcription 5A (Homo sapiens) (UniProt P42229).
T2 sequence (whole entry): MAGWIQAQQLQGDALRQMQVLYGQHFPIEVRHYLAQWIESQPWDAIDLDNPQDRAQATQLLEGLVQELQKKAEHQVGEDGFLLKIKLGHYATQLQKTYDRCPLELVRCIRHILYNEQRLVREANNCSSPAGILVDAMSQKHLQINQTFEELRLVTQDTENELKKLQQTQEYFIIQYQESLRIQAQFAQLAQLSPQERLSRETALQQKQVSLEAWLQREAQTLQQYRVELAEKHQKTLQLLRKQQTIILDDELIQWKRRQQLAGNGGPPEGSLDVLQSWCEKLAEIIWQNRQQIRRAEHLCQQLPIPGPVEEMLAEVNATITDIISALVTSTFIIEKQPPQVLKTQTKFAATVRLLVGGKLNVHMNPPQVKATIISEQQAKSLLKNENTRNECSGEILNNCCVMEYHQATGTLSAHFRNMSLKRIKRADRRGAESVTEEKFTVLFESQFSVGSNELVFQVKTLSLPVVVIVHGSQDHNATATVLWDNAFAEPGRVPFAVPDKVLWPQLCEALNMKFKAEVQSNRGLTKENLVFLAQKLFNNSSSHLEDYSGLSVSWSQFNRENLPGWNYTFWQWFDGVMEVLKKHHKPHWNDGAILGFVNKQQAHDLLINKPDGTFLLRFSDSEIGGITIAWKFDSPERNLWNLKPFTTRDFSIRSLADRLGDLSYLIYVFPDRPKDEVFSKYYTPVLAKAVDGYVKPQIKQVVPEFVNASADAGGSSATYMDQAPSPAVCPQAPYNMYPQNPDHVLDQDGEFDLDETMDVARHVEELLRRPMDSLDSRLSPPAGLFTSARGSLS
Briefly: Inhibition of STAT5a DNA binding activity in IL-6 stimulated human MDA-MB-468 cells at 50 uM by transcription factor ELISA. In kind it is cell-based.

A further assay concerns SCC-3. As to the kind of experiment: Antitumor activity against human SCC-3 cells xenografted in BALB/cA-v/v nude mouse assessed as decrease in tumor volume at 160 mg/kg, po QD for 4 days measured on 4th day relative to control. Set-up: scale not given: the % may be the effect or the level left. Format: functional. The gist of the method:
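Human SCC-3 lymphoma cells implanted subcutaneously in nude mice. Compound given by oral gavage at 160 mg/kg once daily for 4 days. Tumour growth was assessed on day 4 against untreated controls, with significance taken at p < 0.05. Body weight and signs of toxicity were monitored over the same period.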

A further assay concerns MDA-MB-453. As to the kind of experiment: Induction of apoptosis in human MDA-MB-453 cells assessed as increase in caspase3/7 activity at 1-100 uM by fluorescence assay. In kind it is functional, cell-based.

SMILES strings stand for the structures. Active and inactive are the calls of the source. The rule behind the calls is not given here.

T1 sequence (P40763 whole entry): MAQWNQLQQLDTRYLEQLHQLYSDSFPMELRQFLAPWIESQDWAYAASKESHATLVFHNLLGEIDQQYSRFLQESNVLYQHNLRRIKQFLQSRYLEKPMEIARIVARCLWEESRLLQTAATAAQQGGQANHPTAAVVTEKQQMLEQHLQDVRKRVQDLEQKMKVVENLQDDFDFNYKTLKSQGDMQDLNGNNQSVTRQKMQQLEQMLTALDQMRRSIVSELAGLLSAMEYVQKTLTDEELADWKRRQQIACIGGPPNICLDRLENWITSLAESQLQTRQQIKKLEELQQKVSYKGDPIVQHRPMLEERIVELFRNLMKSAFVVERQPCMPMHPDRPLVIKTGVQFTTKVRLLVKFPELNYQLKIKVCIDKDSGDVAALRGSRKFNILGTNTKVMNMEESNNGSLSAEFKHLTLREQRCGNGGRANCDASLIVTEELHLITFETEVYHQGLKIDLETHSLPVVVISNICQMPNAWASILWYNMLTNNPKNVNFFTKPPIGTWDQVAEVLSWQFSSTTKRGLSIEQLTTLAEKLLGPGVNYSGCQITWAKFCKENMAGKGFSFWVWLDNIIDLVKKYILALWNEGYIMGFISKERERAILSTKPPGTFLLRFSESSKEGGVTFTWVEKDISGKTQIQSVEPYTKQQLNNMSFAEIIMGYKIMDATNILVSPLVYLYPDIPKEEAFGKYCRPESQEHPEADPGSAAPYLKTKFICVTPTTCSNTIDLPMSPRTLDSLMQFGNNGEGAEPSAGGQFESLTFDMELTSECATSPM

For the compound `O=C(Nc1nnc(-c2ccco2)o1)c1cc(-c2ccccc2)nc2ccccc12`, the inhibition entry in [1], in assay [2], in assay [3], in assay [4], in [5] and in assay [6] was “Active” in each case. Further, the inhibition entry in assay [7] is “inactive”. In addition, the Activity in the assay with SCC-3 is 40%. Moreover, in the assay with MDA-MB-453, the outcome was inactive.
